PERK inh: human PERK inhibition, primary cell-based screen. Q9NZJ5. CHO PERK-DD fusion, SEAP luminescence translation reporter. inhibition, % at 5.6 µM. 220,000 compounds, 0.17% hits;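 active means inhibition above the mean inhibition of all tested compounds plus 3 SD, set separately per screening campaign, cut at about 2.9% in these data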;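 further: PERK kinase domain activated by AP20187 dimerizer at 100 nM; 0% = DMSO with dimerizer and 100% = rapamycin at 8.4 µM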
Target sequence (Q9NZJ5 whole entry, looked up, the tested form may be a part): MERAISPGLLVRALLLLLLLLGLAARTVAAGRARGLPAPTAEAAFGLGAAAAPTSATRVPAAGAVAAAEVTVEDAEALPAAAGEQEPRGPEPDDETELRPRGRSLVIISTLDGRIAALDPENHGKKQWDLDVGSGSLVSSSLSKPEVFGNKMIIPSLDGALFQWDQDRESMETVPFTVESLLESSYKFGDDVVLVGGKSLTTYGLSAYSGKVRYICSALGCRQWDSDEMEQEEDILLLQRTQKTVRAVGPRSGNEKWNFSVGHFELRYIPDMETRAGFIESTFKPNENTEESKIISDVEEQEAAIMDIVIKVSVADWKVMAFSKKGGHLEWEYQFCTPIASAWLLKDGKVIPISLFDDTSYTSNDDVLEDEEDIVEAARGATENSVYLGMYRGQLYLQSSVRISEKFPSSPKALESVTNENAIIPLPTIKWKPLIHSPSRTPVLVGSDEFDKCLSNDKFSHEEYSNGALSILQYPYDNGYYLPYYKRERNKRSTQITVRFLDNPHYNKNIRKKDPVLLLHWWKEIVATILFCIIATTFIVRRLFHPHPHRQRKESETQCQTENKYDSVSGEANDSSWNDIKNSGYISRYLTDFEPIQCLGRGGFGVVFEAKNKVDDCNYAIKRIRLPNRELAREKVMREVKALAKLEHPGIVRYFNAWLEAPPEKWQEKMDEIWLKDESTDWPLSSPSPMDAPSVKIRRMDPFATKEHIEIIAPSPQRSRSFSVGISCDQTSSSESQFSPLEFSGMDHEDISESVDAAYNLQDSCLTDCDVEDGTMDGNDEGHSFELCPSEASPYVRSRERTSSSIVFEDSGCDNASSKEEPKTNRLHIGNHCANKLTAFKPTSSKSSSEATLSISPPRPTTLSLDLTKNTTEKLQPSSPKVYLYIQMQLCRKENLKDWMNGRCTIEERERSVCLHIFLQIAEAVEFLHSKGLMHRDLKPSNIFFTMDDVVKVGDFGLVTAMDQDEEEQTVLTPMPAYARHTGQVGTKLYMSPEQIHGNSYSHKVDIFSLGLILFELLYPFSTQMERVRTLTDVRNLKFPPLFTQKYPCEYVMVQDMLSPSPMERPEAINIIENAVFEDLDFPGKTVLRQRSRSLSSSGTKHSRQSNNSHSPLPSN
STAT3 blocker: STAT3 signaling inhibition | U3A cells, IL-6 STAT3-luciferase reporter, luminescence; host cell line lacks STAT1 | inhibition, % at 5.5 µM | 190,000 compounds, 0.89% hits;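 active means inhibition above the mean inhibition across all screened compounds plus 3 SD, cut at about 44% in these data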;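 further: 0% = DMSO only wells and 100% = 100 µM nifuroxazide control wells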
STAT3 activator: increases IL-6 driven STAT3 reporter signal; 190,000 compounds, 0.91% hits; U3A cells, IL-6 STAT3-luciferase reporter, luminescence; 100% = signal with IL-6 EC80 alone; activation (% of control), % at 5.6 µM;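 active means activation above the screen-wide mean of compound activation plus 3 SD, cut at about 130% in these data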;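 further: 0% = background luminescence of wells with medium and substrate only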
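Test system: Human STAT1-deficient U3A cells with stable STAT3-luciferase reporter | Also added: Interleukin-6, 33 ng/mL | Timing: Compound pre-incubation 1 h before IL-6, then 6 h stimulation at 37 °C | Technique: Luciferase reporter luminescence | Read-out: Percent of IL-6-only median luminescence | Benchmarks: IL-6-only wells as 100% reference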
STAT1 inh: inhibitors of IFN-gamma induced STAT1 signaling | NIH 3T3 STAT1-luciferase reporter, luminescence | 200,000 compounds, 0.35% hits | inhibition, % at 5.5 µM;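 active means inhibition above a set limit, the mean inhibition across all tested compounds plus 3 SD, cut at about 34% in these data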;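 further: 0% = IFN-gamma with DMSO and 100% = IFN-gamma with 300 µM nifuroxazide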
* marks the source's active call; other numbers are inactive results; / = not tested or not shown. An excerpt weighted towards active compounds, which were near 1.8% of everything screened.

SMILES	PERK inh	STAT3 blocker	STAT3 activator	STAT1 inh
Cc1ccc(C(=O)Nc2cccc(C(=O)O)c2)cc1	0.2	97.5*	18.8	81.9*
Cc1ccc2oc(-c3cccc(NC(=O)Cc4cccs4)c3)nc2c1	1.1	26.5	79.9	-21.4
COc1cccc(C2c3[nH]c4ccccc4c3CCN2C(=O)Cn2cncn2)c1OC (stereo not given)	0.7	-31.6	129.5	3.5
CCC(C)Sc1nc(O)c(Cc2ccccc2)c(=O)[nH]1 (stereo not given)	1.4	-10.0	108.4	2.6
CCNc1nc(=S)nc(NCc2ccccc2)[nH]1	0.0	12.9	93.1	-4.3
CSc1ccc(C2c3[nH]c4ccccc4c3CCN2C(=O)c2cc(C)n(C)n2)cc1 (stereo not given)	-0.4	-47.0	148.0*	-34.9
Cn1cc(Cl)c(C(=O)OCC(=O)Nc2nc(-c3ccc(Br)cc3)cs2)n1	1.2	25.7	82.0	-4.2
Cc1ccc(/C=C/c2nc3ccccc3s2)s1	1.4	70.2*	43.4	43.8*
O=C(Nc1cccc(C(F)(F)F)c1)C1CCCO1 (stereo not given)	1.3	3.2	101.8	1.6
O=C1CCC(=O)N1c1nc2nc(-c3ccccc3)cc(=O)n2[nH]1	1.3	4.2	100.2	-0.6
Cc1cccc(/C=N/Nc2ccc3ccccc3n2)c1	0.3	101.6*	15.6	90.3*
CCc1ccc2nc(Nc3ccc(OC)cc3OC)c(C#N)cc2c1	1.0	19.5	86.7	0.0
CCOC(=O)C1=C(Nc2ccc(OC)cc2)OCC1=O	2.9*	/	/	/
COc1ccc(CCNC(=O)c2c(C)nc3ccccn23)cc1	0.2	26.5	83.0	5.7
Cc1ccc([N+](=O)[O-])c(NC2OC(CO)C(O)C2O)c1 (stereo not given)	1.9	9.2	96.8	-9.7
Cc1nc2ccc(NC(=O)c3ccc4ccccc4n3)cc2s1	0.9	14.5	89.2	-38.9
CC(C)N1C(=O)S/C(=C/c2ccccc2OCc2ccc(C(=O)O)cc2)C1=O	0.1	2.6	102.1	-1.2
Cc1ccc(C(=O)Nc2ccc3c(c2)CCC3)cc1	-0.2	88.2*	24.5	64.0*
CCC/C(O)=C1\C(=O)CC(c2ccccc2)CC1=NCCc1c(C)[nH]c2ccc(C)cc12 (stereo not given)	0.6	0.7	99.3	13.3
O=C(COc1ncnc2sccc12)NC1CCS(=O)(=O)C1 (stereo not given)	1.8	/	/	/
O=C(Oc1ccc(NC2=NS(=O)(=O)c3ccccc32)cc1)c1cccnc1	0.4	11.1	96.8	2.5
Cc1ccc(/C=N/Nc2ccc3ccccc3n2)o1	0.3	89.7*	30.4	73.0*
COc1cc(/C=N/NC(=S)Nc2cccc(C(=O)O)c2)ccc1O	0.3	96.9*	16.3	70.8*
O=C(N/N=C\c1ccc(-c2ccccc2[N+](=O)[O-])o1)C1COc2ccccc2O1 (stereo not given)	0.0	-46.2	133.3*	5.0
CCc1ccc(NC(=O)c2onc(C)c2Cl)cc1	0.9	-45.5	141.2*	-47.4
SMILES	PERK inh	STAT3 blocker	STAT3 activator	STAT1 inh
CCOc1ccc(C(=O)Nc2cccc(C(=O)O)c2)cc1Cl	-0.6	93.1*	25.0	70.8*
CN(C)c1ccc(/C=C/c2nc3ccccc3s2)cc1	0.4	107.8*	14.4	91.0*
Cc1nc(NC(=O)CC(C)C)sc1-c1csc(Nc2ccc(Cl)cc2Cl)n1	-0.4	-0.5	104.7	-8.8
Cc1nc(C(=O)N2CCc3c([nH]c4ccccc34)C2c2cc(F)ccc2F)cs1 (stereo not given)	2.1	-23.5	134.1*	-0.8
Oc1ccc(/C=C/c2ccc3ccccc3n2)cc1	0.7	101.9*	18.4	71.5*
COc1cc([N+](=O)[O-])cc2sc(NC(=O)C(C)(C)C)nc12	3.5*	-4.0	107.5	-21.3
Cc1ccccc1C(=O)N1CCC(C(=O)Nc2ccc3c(c2)OCO3)CC1	0.0	-1.3	99.2	-7.3
COC(=O)Cc1[nH]nc2c1C(c1ccc(O)c(OC)c1)C(C#N)=C(N)O2 (stereo not given)	1.3	/	/	/
COc1cccc(/C=N/NC(=S)Nc2cccc(C(=O)O)c2)c1O	0.1	66.1*	45.4	68.1*
Cc1nnc(NC(=O)c2ccc3ccccc3n2)s1	1.1	-33.9	136.2*	-45.0
CC(C)CCNC(=O)c1cccc(S(=O)(=O)N2CCc3ccccc32)c1	-0.7	4.5	99.1	-0.6
CCc1ccc(C2c3[nH]c4ccccc4c3CCN2C(=O)c2cc(C)nn2C)cc1 (stereo not given)	0.2	-31.5	133.4*	13.1
C(=C\c1ccc2ccccc2n1)/c1ccccc1	1.0	/	/	/
COc1ccc(C2=NN(CC(=O)NCc3ccco3)C(=O)CC2)cc1	-0.1	-0.9	103.9	8.1
Cn1c(SCc2cccnc2)nc2c(c1=O)SCC2	0.5	2.4	102.1	7.5
O=C(NC(=S)NNC(=O)c1ccccc1F)c1cccnc1	1.6	/	/	/
N#Cc1ccccc1NC(=O)C1SC(=Nc2ccccc2)C(C(=O)Nc2ccc(Cl)cc2)=C1N (stereo not given)	0.4	54.5*	58.4	55.3*
Cc1nn2c(-c3ccncc3)ccnc2c1Cl	0.7	16.9	92.3	-11.5
COc1ccccc1NC(NC(=O)c1cccnc1)C(Cl)(Cl)Cl (stereo not given)	0.2	3.7	101.3	-7.8
CC(Sc1nc(-c2ccccc2)cc(C(F)(F)F)n1)C(=O)O (stereo not given)	0.1	11.4	92.2	4.9
Nc1ccc(-c2nc3ccc(C(=O)O)cc3s2)cc1	0.6	103.8*	10.2	88.8*
CC12CCCCN1CCCc1c2[nH]c2ccccc12 (stereo not given)	0.5	-36.3	135.6*	-5.0
O=C(N/N=C/c1cccc([N+](=O)[O-])c1)c1ccc(COc2ccccc2-c2ccccc2)cc1	-0.5	-6.4	103.9	6.6
COc1ccc(-c2ncncc2-c2csc(C)n2)c(O)c1OC	0.6	-3.1	106.6	-0.6
CCOc1ccc(N=C2SC(C(=O)Nc3ccccc3C#N)C(N)=C2C(=O)Nc2ccc(Cl)cc2)cc1 (stereo not given)	0.4	4.2	99.8	-9.3
SMILES	PERK inh	STAT3 blocker	STAT3 activator	STAT1 inh
Cc1[nH]c(=S)[nH]c(=O)c1CCOc1ccccc1	3.1*	11.2	93.7	-2.7
O=C(NC(=S)Nc1ccc(N2CCOCC2)c(Cl)c1)c1cncc(Br)c1	-0.3	11.9	91.6	12.2
O=[N+]([O-])c1ccc(/C=C/c2ccc3ccccc3n2)cc1	1.0	78.5*	36.2	52.2*
N#CC(C#N)=C(Nc1ccc(F)cc1)SCc1cccc(F)c1	-0.1	58.8*	51.8	48.8*
O=C(c1ccc2c(c1)OCCCO2)N1CCCCC1	0.6	/	/	/
CC1CCN(c2nc3ccc(C(=O)O)cc3s2)CC1	0.5	108.7*	12.6	79.6*
O=C(O)c1cccc(NC(=O)c2ccc3c(c2)C(=O)N(CC2CCCO2)C3=O)c1 (stereo not given)	0.3	29.9	75.0	37.1*

Screening results as filed in PubChem.
